# From PubChem BioAssay
# NadD inh: inhibitors of S. aureus NadD, primary screen, biochemical, colorimetric, uHTS; Nicotinate-nucleotide adenylyltransferase NadD (Staphylococcus aureus N315); purified NadD enzyme, colorimetric absorbance read-out; inhibition, % at 20 µM; 360,000 tested, 0.78% active; in the data active = inhibition above about 26%
# DNMT1 block: human DNMT1 methyltransferase inhibitors, primary screen, biochemical, molecular beacon, fluorescence, HinP1I cleavage, uHTS. 360,000 tested, 0.83% active. DNA (cytosine-5)-methyltransferase 1 (Homo sapiens), P26358. AID 588458, 2011. inhibition (reported as % activation of signal), % at 10 µM; in the data active = inhibition above about 50%
# LMPTP inh: LMPTP phosphatase inhibitors, primary screen, biochemical, fluorescence intensity, uHTS; recombinant LMPTP-A, OMFP fluorogenic substrate; inhibition, % at 20 µM; Low molecular weight phosphotyrosine protein phosphatase (Homo sapiens), P24666; 360,000 tested, 0.22% active;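 active = compounds that cut the enzyme signal by at least half of the control window in the single-dose screen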;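 also: plate controls were DMSO wells with enzyme plus substrate for no effect and substrate without enzyme for full effect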
# Target sequence (P24666 whole entry, looked up): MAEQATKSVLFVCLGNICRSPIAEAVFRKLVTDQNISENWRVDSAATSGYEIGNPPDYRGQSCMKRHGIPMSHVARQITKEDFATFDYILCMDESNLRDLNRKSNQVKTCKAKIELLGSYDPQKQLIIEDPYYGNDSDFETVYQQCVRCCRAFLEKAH
#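 Material: LMPTP-A; amount: 0.625 nM enzyme; doses: single 20 µM dose; times: reaction 50 min, room temperature, dark; technique: fluorescence intensity of OMFP turnover product; benchmarks: no-enzyme and uninhibited controls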
# STEP block: STEP phosphatase inhibitors, primary screen, biochemical, fluorescence intensity, uHTS; recombinant STEP, OMFP fluorogenic substrate; inhibition, % at 20 µM; 360,000 tested, 0.25% active; AID 588621, 2011;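 active = inhibition at 20 µM, scaled per plate between control wells, above about 37%, limit read from the data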;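 also: 0% = DMSO with enzyme and substrate and 100% = substrate only without enzyme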
#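 Material: STEP (striatal-enriched tyrosine phosphatase) enzyme, cell-free; Compound dosing: 20 µM single dose in 1% DMSO; Technique: fluorescence read at 480 nm ex / 540 nm em; Times: reaction 20 min, ambient temperature; Medium: 50 mM Bis-Tris pH 6.0 with 2.5 mM DTT and 0.005% Tween 20; Also added: OMFP at 25 µM.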
# SUMO1-SIM PPI: modulators of SUMO1 protein-protein interactions, primary screen, biochemical, uHTS | SUMO1 binding to a labelled peptide, TR-FRET, 1 h | inhibition, % at 20 µM | Small ubiquitin-related modifier 1 (Homo sapiens), P63165 | AID 602429, 2012 | 360,000 tested, 0.33% active; in the data active = inhibition above about 37%
# Target sequence (P63165 whole entry, looked up): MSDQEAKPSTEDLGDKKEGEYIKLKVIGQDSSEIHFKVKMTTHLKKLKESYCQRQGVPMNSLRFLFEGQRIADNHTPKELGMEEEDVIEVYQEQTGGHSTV
# Scp-1 inhibitor: Scp-1 phosphatase inhibitors, primary screen, biochemical, colorimetric, uHTS; Carboxy-terminal domain RNA polymerase II polypeptide A small phosphatase 1 (Homo …; Recombinant Scp1, phosphopeptide, malachite green phosphate absorbance; inhibition, % at 20 µM; 340,000 tested, 0.88% active;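 active = inhibition above about 50% at 20 µM, limit read from the data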;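 also: plate controls were DMSO wells with enzyme for no effect and wells lacking enzyme for full effect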
# Target sequence (Q9GZU7 76-261 limits assumed): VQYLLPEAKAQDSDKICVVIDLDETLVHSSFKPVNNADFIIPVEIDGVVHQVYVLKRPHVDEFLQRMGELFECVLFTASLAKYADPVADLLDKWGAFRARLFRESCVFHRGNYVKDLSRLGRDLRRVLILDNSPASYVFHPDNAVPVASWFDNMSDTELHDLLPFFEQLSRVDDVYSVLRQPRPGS
#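 Test system – truncated SCP-1 phosphatase (76-261aa) · Reagent – Phosphorylated 17-residue peptide substrate · Incubation – 45 min room-temperature reaction, 5 min colour, 30 min stabiliser · Detection – colorimetric phosphate reagent with accelerator and stabiliser, absorbance at 630 nm · Measure – % inhibition at 20 µM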
# NadD conf: inhibitors of S. aureus NadD, confirmation, biochemical, colorimetric, single concentration. shares compounds with NadD inh. purified S. aureus NadD, colorimetric enzyme assay. inhibition, % at 20 µM. 2,000 tested, 13% active. AID 624309, 2012; in the data active = inhibition mostly above about 42%, no sharp cut-off; inactive = mostly below about 42%
# * marks the source's active call; other numbers are inactive results; . = not tested or not shown. Shown are actives, neighbours in structure and some others; about 2.3% of the full set was active somewhere.
SMILES,NadD inh,DNMT1 block,LMPTP inh,STEP block,SUMO1-SIM PPI,Scp-1 inhibitor,NadD conf
CC(=O)c1ccc(-n2c(SCC(=O)c3c[nH]c4ccccc34)nc3ccccc3c2=O)cc1,36.8*,-8.4,1.3,2.3,-1.7,18.3,27.1
COCCCNC(=O)CCCCCNS(=O)(=O)c1ccc(Br)cc1,-9.1,-0.6,-0.5,-2.4,5.6,8.3,.
O=C(NNc1nc2c(F)cccc2s1)c1cc(=O)c2ccccc2o1,14.9,-15.3,12.0,1.4,-16.0,-18.5,.
CCOC(=O)c1c(-c2ccccc2)csc1NC(=O)/C(C#N)=C\c1ccc(O)c(OC)c1,34.6*,-26.0,1.1,-3.1,-2.5,-20.9,23.6
COCCCn1c2nc3ccccc3nc2c2c(=O)n(Cc3ccc(Cl)cc3)cnc21,2.6,-5.9,3.0,3.6,-19.0,-1.8,.
Clc1ccc(-c2nc(NCCCN3CCOCC3)c3ccccc3n2)cc1,-4.3,13.6,42.0,-0.6,5.3,2.3,.
CC(C)c1ccc(NC(=O)COc2ccc(S(=O)(=O)N3CCOCC3)cc2)cc1,45.5*,-1.6,46.8,-1.8,15.2,8.7,0.6
c1ccc(-c2ccccc2OCCOCCN2CCOCC2)cc1,0.0,-0.3,-1.7,6.0,9.3,-4.7,.
CC(N)c1csc(Nc2ncccn2)n1 (configuration not stated),-3.3,0.9,-1.0,-2.4,-0.6,.,.
COc1ccc2c(c1)c1nc3ccccc3nc1n2CCn1c(=O)oc2ccccc21,-4.1,2.0,-1.0,-3.0,-2.5,3.1,.
CCc1cc(C(=O)Nc2nc(-c3ccccn3)cs2)sc1C,33.5*,-24.3,6.4,2.3,1.5,4.3,8.8
CCOC(=O)c1sc2nc3c(SCC(=O)O)cc(C(=O)c4cc(F)ccc4O)cn3c(=O)c2c1C,33.3*,35.3,31.5,14.8,30.0,41.7,34.0
Oc1ccc(C[C@H]2CNC(=S)N2CC2CCCN2C[C@H](Cc2ccccc2)N2C[C@H](Cc3ccc(O)cc3)N(CCc3ccccc3)C2=S)cc1 (some centres not stated),53.3*,-29.7,3.1,-2.4,10.6,30.0,58.2*
NC1=NC(=O)C(Cc2ccc(Br)cc2)S1 (configuration not stated),-2.5,1.6,-0.3,1.7,3.1,-6.5,.
Cc1ccccc1CN1C(=O)C(C)Sc2ccc(-c3ccco3)cc21 (configuration not stated),43.2*,58.0*,1.3,1.6,6.5,.,49.9*
COC(=O)C1(C(=O)OC)c2ccccc2CN(S(=O)(=O)c2ccc(C)cc2)C1CC(C)=O (configuration not stated),.,.,-0.1,.,-1.3,.,.
Cc1cc(C)c2nc(NNC(=O)c3ccc(S(=O)(=O)N4CC(C)CC(C)C4)cc3)sc2c1 (configuration not stated),34.4*,-27.8,2.1,2.9,1.9,-1.2,23.8
COc1ccccc1CCC(=O)Nc1ccc2c(c1)c(=O)n(C)n2C,-3.1,0.7,-0.4,-0.6,4.9,.,.
CC(C)Cn1c(=O)c(C(=O)Nc2ccccc2S(N)(=O)=O)c(O)c2ccccc21,32.8*,-4.6,2.9,2.1,-3.9,-5.6,64.5*
COc1ccc(/C=C2/SC(=S)N(CCCC(=O)Nc3ccccc3C(=O)O)C2=O)cc1,9.1,1.4,2.4,2.9,-12.7,-8.5,.
CCCSC1=N/C(=C\c2ccc3c(c2)OCO3)C(=O)S1,39.7*,1.2,0.7,2.9,-4.4,-10.5,-2.7
NC(=O)c1cc([N+](=O)[O-])ccc1NCc1ccc(N)cc1,-1.7,-1.0,-0.2,0.6,-36.7,-8.6,.
Nc1cc(Cc2ccccc2)ccc1O,3.4,1.8,2.3,-1.6,-10.1,2.2,.
CCN1CCc2c(sc3c2c(NCc2ccco2)nc2nnnn23)C1,37.7*,-8.7,22.7,6.9,10.9,5.0,8.2
CCOc1ccc2nc(Cl)c(C3CC(c4ccco4)=NN3S(=O)(=O)c3ccccc3)cc2c1 (configuration not stated),35.7*,-14.5,3.0,-0.1,-13.7,-17.2,23.3
SMILES,NadD inh,DNMT1 block,LMPTP inh,STEP block,SUMO1-SIM PPI,Scp-1 inhibitor,NadD conf
O=C(NC(Cc1c[nH]c2ccccc12)C(=O)N/N=C/c1ccc(Cl)cc1)c1cccs1 (configuration not stated),31.2*,-19.4,5.3,-5.1,-1.2,-11.1,34.6
O=C(COc1ccccc1C(=O)c1cnn(-c2ccccc2)c1)Nc1ccccc1,-11.7,-4.4,3.3,1.6,1.7,-3.1,.
Cc1ccc(C)c(NC(=O)C(OC(=O)c2ccc(NC(=O)CC#N)cc2)c2ccccc2)c1 (configuration not stated),37.0*,-16.7,1.0,-1.7,2.8,-3.9,53.4*
Cn1cncc1C#Cc1ccc(N2C(c3ccsc3)=Cc3ccc(F)cc3C2c2c[nH]c3ccccc23)cc1 (configuration not stated),39.0*,.,4.3,.,-0.1,.,38.6
CCCn1c(C(C)Nc2nc(-c3cc(Cl)c(N)c(Cl)c3)cs2)nc2cc(Cl)c(N3CCCCC3)cc21 (configuration not stated),33.3*,-6.3,2.4,3.1,4.7,-1.6,21.6
Cc1ccc(Nc2nc(C)cc(C)n2)c(Br)c1,5.3,-1.3,0.6,1.9,2.1,-4.6,.
COc1ccc(O)c(C(=O)c2cc(SCC(=O)O)c3nc4sc5c(c4c(=O)n3c2)CCCC5)c1,45.8*,14.6,15.9,14.7,42.4*,34.4,36.2
Cc1ccc(S(=O)(=O)Nc2ccc(S(=O)(=O)Nc3nccs3)cc2)cc1C,1.9,5.1,-0.3,-2.7,4.9,-9.5,.
